Shown are actives, neighbours in structure and some others; about 3.6% of the full set was active somewhere.
STAT3 act: increases IL-6 driven STAT3 reporter signal. AID 871. 190,000 tested, 0.91% active. U3A cells, IL-6 STAT3-luciferase reporter, luminescence; 100% = signal with IL-6 EC80 alone. activation (% of control), % at 5.6 µM;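 active means activation above the screen-wide mean of compound activation plus 3 SD, cut at about 130% in these data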
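Assay system – human STAT1-deficient U3A cells with stable STAT3-luciferase reporter · Also added – IL-6 (33 ng/mL) · Schedule – compound 1 h, then IL-6 6 h at 37 °C · Technique – reporter luminescence signal · Evaluation – % activation versus median of IL-6-stimulated wells · Benchmarks – IL-6-only wells as 100% reference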
PERK inh: human PERK inhibition, primary cell-based screen; inhibition, % at 5.6 µM; Q9NZJ5; CHO PERK-DD fusion, SEAP luminescence translation reporter; 220,000 tested, 0.17% active;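 active means inhibition above the mean inhibition of all tested compounds plus 3 SD, set separately per screening campaign, cut at about 2.9% in these data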;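 further: PERK kinase domain activated by AP20187 dimerizer at 100 nM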
Hsp70 act: switches on Hsp70 transcription. HeLa Hsp70 promoter luciferase reporter, luminescence; scaled: vehicle 0, proteasome-inhibitor control 100%. activation, % at 10 µM. 200,000 tested, 0.04% active;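 active means activation above the mean across all tested compounds plus 3 SD, cutoff set per campaign, cut at about 5.5% in these data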
AHR activator: activates the human aryl hydrocarbon receptor; activation, % at 5 µM; P35869; AHR-responsive luciferase reporter cells, luminescence; 320,000 tested, 2.5% active; in the data active means activation above about 47%
Target sequence (P35869 whole entry, looked up): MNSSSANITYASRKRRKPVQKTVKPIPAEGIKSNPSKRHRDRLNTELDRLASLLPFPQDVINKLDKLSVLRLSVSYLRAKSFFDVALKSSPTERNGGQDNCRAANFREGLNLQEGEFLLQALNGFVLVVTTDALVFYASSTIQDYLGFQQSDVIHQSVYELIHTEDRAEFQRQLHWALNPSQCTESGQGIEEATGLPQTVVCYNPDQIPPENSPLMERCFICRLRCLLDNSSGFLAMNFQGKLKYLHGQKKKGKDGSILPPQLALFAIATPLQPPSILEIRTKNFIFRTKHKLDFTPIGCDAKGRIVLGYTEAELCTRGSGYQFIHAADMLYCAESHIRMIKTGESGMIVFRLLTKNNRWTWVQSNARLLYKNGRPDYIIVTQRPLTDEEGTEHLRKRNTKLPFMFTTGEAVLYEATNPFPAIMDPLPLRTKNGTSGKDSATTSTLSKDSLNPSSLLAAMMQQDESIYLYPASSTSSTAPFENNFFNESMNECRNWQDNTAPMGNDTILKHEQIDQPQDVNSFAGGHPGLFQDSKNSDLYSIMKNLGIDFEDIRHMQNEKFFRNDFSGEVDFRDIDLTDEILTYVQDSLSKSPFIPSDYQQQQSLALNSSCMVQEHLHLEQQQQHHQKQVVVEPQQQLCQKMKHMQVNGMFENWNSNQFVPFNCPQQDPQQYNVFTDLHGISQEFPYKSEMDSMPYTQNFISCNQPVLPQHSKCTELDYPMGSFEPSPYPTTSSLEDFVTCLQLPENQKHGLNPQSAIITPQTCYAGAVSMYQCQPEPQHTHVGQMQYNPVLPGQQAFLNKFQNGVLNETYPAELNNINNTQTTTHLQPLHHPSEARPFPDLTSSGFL
HSF1 inh: HSF1 inhibition; activity change, negative = inhibition, % at 7.5 µM (by protocol); NIH3T3-HGL HSE-luciferase, MG132-induced, luminescence 8 h; active compounds read low; 300,000 tested, 0.77% active;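 active means more than half of replicate wells show activity change below -50%, luminescence cut by over half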;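 further: luciferase reports HSF-1 transcriptional activity via heat shock element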
PolyA inhibitor: inhibitors of polyadenylation in S. cerevisiae; AID 1875; activity score, % at 12 µM; S. cerevisiae SKY197-pL101 polyadenylation reporter, beta-gal luminescence; efflux-impaired pdr1/pdr3 knockout yeast; score 100 = 6 SD above DMSO; 300,000 tested, 0.02% active;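 active means lowest replicate activity score at least 50, where 100 means six control SD above control mean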;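 further: yeast exposed to compound for 9 h at 30 °C; higher score means more reporter readthrough which indicates perturbed polyadenylation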
AHR act confirm: confirmation of human aryl hydrocarbon receptor activators; human cells, AHR-responsive luciferase reporter, luminescence; AID 2845; 2,300 tested, 87% active; shares compounds with AHR activator; activation, % at 9 µM; in the data active means activation above about 49%;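 further: HepG2 hepatoma cells carrying a DRE-driven firefly luciferase reporter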
PXR counter: activates human PXR in AHR activator counter-screen | shares compounds with AHR activator | cell-based PXR reporter, luciferase luminescence | 2,300 tested, 88% active | AID 434939 | activation, % at 11.6 µM; in the data active means activation above about 11%;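 further: human hepatoma DPX-2 cells expressing full-length human PXR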
Numbers stand for hits; - = inactive; . = not tested or not shown.

SMILES | STAT3 act | PERK inh | Hsp70 act | AHR activator | HSF1 inh | PolyA inhibitor | AHR act confirm | PXR counter
N#Cc1cccc(S(=O)(=O)NCc2nnc3ccccn23)c1 | . | . | . | - | . | . | . | .
Cn1c(C(O)c2ccc(Cl)cc2)nc(Cl)c1Cl (stereo unspecified) | - | - | - | 87.7 | - | - | 113.7 | 71.3
COc1ccc([N+](=O)[O-])cc1NC(=O)C(C)OC(=O)Cn1[nH]c(=O)c2ccccc2c1=O (stereo unspecified) | . | . | . | - | - | - | . | .
Cn1c(CNc2ccc(Cl)cc2)nnc1SCc1ccccc1 | - | - | - | 101.2 | - | - | - | 140.9
N=c1n(N)c2ccccc2n1CC(=O)c1ccc(Br)cc1 | . | . | . | 83 | - | - | 86 | -
CSc1nc(O)c(C(c2ccccc2)c2c(O)nc(SC)[nH]c2=O)c(=O)[nH]1 | . | . | . | - | - | - | . | .
O=C(O)c1cn2c3c(ccc(Cl)c3c1=O)OCC2 | . | . | . | - | - | - | . | .
O=c1c2[nH]c3cccc(Cl)c3c2ncn1Cc1ccncc1 | - | - | - | 84.0 | . | . | 73.7 | 19.1
Cc1cc(NC(=O)c2ccccc2-c2ccccc2)ccc1Br | - | - | - | 94 | - | - | 93 | 153
CCc1c(C)sc(NC(=O)C2CCCCC2C(=O)O)c1C(N)=O (stereo unspecified) | - | - | - | - | - | - | . | .
COc1ccc(C)c2sc(=NC(=O)c3ccc(C(C)=O)cc3)n(C)c12 | . | - | . | - | - | - | . | .
N/C(=N\OC(=O)c1ccccc1Cl)c1cccnc1 | - | - | - | 102.1 | - | - | 103.9 | -
COCCCN(C(=O)CCOc1ccccc1C)c1c(N)n(Cc2ccccc2)c(=O)[nH]c1=O | . | . | . | - | - | - | . | .
Cn1nc(C(=O)Nc2cccc(Cl)c2)cc1C(=O)Nc1cccc(Cl)c1 | . | . | . | - | - | - | . | .
CCNC(=S)Nc1cccc(NC(=O)c2ccccc2O)c1 | . | - | . | 85.5 | - | - | 124.3 | 13.7
CC12CN3CC(C)(CN(C1)C3c1ccc3c(c1)OCO3)C2O (stereo unspecified) | . | - | . | - | - | - | . | .
CCOc1ccc(N=NC2C(=O)N(C(N)=S)N=C2C)cc1 (stereo unspecified) | . | . | . | 118.1 | - | - | 124.0 | 22.4
CCOC(=O)C1=C(COC(=O)c2cccc(NC(C)=O)c2)NC(=O)NC1C (stereo unspecified) | . | . | . | - | - | - | . | .
COc1ccc(-c2ccc3oc(-c4ccsc4)c(-c4ccc(Br)nc4)c3c2)cc1 | . | . | . | 102 | . | . | 97 | 26
CCN(CC(=O)NCc1cccs1)C(=O)c1ccc(S(=O)(=O)Nc2cccc(C)c2C)cc1 | . | . | . | - | - | - | . | .
Cc1ccc(N/C=C2/Sc3ccccc3NC2=O)cc1 | - | - | - | - | - | - | . | .
CCN(CC)CCCNC(=O)c1cc2c(-c3cccc(OC)c3)nn(C)c2s1 | . | . | . | - | - | - | . | .
CCOc1ccc(NC(=S)N(CCc2c(C)[nH]c3ccc(C)cc23)Cc2ccco2)cc1 | - | - | - | 86.1 | - | - | 66.6 | 90.8
O=c1c(-c2nn[nH]n2)coc2ccc(Cl)cc12 | - | - | - | - | - | - | . | .
CC(=O)Nc1ccc(S(=O)(=O)NC2CC2)cc1 | . | . | . | - | - | - | . | .
SMILES | STAT3 act | PERK inh | Hsp70 act | AHR activator | HSF1 inh | PolyA inhibitor | AHR act confirm | PXR counter
CCc1ccc(C(=O)CN(C#N)c2nc(C)cc(C)n2)cc1 | - | - | - | 85 | - | - | 63 | 19
O=C(CSc1nnc(-c2ccccc2)o1)N1CCCCC1 | . | . | . | - | - | - | . | .
COc1cc2c(cc1OC)C(c1cc(C)ccc1C)CC(=O)N2 (stereo unspecified) | . | . | . | . | - | - | . | .
O=C(Nc1ccccc1N1CCOCC1)c1ccc2ccccc2c1 | . | . | . | - | - | - | . | .
CCOC(=O)c1[nH]c2cc3c(cc2c1NC(=O)CN1CCCCC1C)OCO3 (stereo unspecified) | - | - | - | 97 | - | - | 92 | 182
CC(C)CC(=O)Nc1ccc2nn(-c3ccccc3)nc2c1 | - | - | - | - | - | - | . | .
O=C(Nc1ccccc1C(=O)N/N=C/c1ccco1)c1ccccc1 | - | - | - | 126.7 | - | - | 151.4 | 17.7
O=C1Cc2ccccc2C(=O)N1c1cccc(Cl)c1 | . | . | . | - | - | - | . | .
Cn1cnc([N+](=O)[O-])c1Oc1cccc2ccccc12 | - | - | - | 82.4 | - | - | 81.9 | 20.6
CCCn1c(=N)n(CC(=O)c2ccc(Cl)cc2)c2ccccc21 | . | . | . | 86 | - | - | 80 | 31
O=C(CC1(CC(=O)N2CCOCC2)CCCC1)Nc1ccccc1 | . | . | . | - | . | . | . | .
Cc1ccc(N(Cc2ccccc2)C(=O)c2cc(S(=O)(=O)N3CCOCC3)ccc2C)cc1 | . | . | . | - | - | - | . | .
CCOc1ccccc1NC(=O)C1CCCN(S(=O)(=O)c2ccc3c(c2)C(C)(C)C(=O)N3C)C1 (stereo unspecified) | . | . | . | - | - | - | . | .
Cc1c(-c2nc(-c3cccnc3)no2)cccc1[N+](=O)[O-] | - | - | - | 88 | - | - | 119 | 19
N/C(=N\OC(=O)c1ccc(Cl)c(Cl)c1)c1cccnc1 | - | - | - | 79.8 | - | - | 79.6 | 13.8
CC(C)N(CCC(=O)c1ccc2ccccc2c1)Cc1ccccc1 | . | . | . | - | . | . | . | .
Cc1ccc2nc(C(Cl)(Cl)Cl)nc(N/N=C/c3ccncc3)c2c1 | - | - | - | 93 | - | - | 110 | 15
COc1ccc(Br)cc1C(=O)Nc1ccc(N2CCCC2)cc1 | . | . | . | 104.6 | - | - | 148.1 | 17.7
COc1cc(C=O)ccc1OC(=O)c1cccnc1 | . | . | . | - | - | - | . | .
CCC(=O)Nc1c(C(=O)Nc2ccc3c(c2)OCCO3)oc2ccccc12 | - | - | - | 87.3 | - | - | - | 29.6
CCCn1c(/C=C/c2ccccc2)nc2ccccc21 | - | - | - | 88.0 | . | - | 118.0 | 45.1
C=CCNC(=O)c1ccccc1NC(=O)c1cccc2ccccc12 | - | - | - | 94 | - | - | 89 | 84
Cc1cc(C)nc(NC(=O)CSc2nc3ccccc3s2)n1 | - | - | - | - | - | - | . | .
COc1cc2c(cc1NC(=O)C(C)NCc1ccccc1)oc1ccccc12 (stereo unspecified) | - | - | - | 117.2 | - | - | 132.8 | 89.7
Cc1ccc(-n2ncc(Cl)c2C(=O)NC2CC2)cc1 | - | - | - | 90.4 | - | - | 136.4 | 20.6
CS(=O)(=O)c1ccc2nc(NC(=O)CCN3C(=O)c4ccccc4C3=O)sc2c1 | - | - | - | - | - | - | . | .
COC(=O)N/N=C/c1c(C)c(C(=O)c2ccc(F)cc2)n2ccccc12 | - | - | - | 86 | - | - | 74 | 94

Compound activity (PubChem)
